Experiments:
DU-145 [1] = assay: Growth inhibition of human DU145 cells after 2 days by MTT assay; format: functional; conditions: DU-145, 48 h
Outline: (§1)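 HT-29 and DU-145 cells seeded at 5 × 10⁴ cells/mL; serial concentrations added in duplicate; 37 °C, 5% CO₂, two days. MTT dye (Cell Titer96) for up to 4 h at 37 °C, then solubilization/stop mix overnight at room temperature; OD at 570 nm. GI₅₀ = concentration giving 50% growth inhibition; mean ± SEM of three or more experiments; doxorubicin as internal standard.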

[2] = molecular target: Glycogen synthase kinase-3 beta (Homo sapiens) (UniProt P49841); assay: Inhibition of human GSK3-beta assessed as remaining enzyme activity at 10 uM; values are per cent of control
Chain of Glycogen synthase kinase-3 beta (Homo sapiens) (P49841 whole entry, looked up): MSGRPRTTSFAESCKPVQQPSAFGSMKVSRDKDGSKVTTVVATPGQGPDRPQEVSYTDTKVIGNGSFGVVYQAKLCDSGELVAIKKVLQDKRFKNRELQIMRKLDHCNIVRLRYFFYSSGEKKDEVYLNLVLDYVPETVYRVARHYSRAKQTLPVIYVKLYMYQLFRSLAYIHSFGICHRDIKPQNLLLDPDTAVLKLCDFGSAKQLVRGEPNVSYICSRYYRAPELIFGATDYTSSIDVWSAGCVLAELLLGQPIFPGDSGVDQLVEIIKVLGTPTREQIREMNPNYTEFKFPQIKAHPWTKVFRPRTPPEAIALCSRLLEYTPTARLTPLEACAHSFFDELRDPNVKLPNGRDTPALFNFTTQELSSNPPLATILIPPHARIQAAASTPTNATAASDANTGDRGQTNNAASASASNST

[3] = molecular target: T1, Aurora kinase A (Homo sapiens) (UniProt O14965); assay: Inhibition of human Aurora A at 10 uM
T1 sequence (whole entry): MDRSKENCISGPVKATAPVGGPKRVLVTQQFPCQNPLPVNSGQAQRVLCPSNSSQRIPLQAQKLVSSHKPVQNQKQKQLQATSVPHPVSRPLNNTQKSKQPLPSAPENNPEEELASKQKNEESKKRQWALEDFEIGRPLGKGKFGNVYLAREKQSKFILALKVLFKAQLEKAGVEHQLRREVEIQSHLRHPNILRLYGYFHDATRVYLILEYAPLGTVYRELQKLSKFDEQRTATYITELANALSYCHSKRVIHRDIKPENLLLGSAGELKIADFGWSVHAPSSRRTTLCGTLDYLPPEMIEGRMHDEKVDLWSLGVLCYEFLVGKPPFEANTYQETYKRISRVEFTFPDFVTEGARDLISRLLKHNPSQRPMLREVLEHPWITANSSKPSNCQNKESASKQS

[4] = molecular target: Epidermal growth factor receptor (Homo sapiens) (UniProt P00533); assay: Inhibition of human EGFR assessed as remaining enzyme activity at 10 uM; values are per cent of control
Chain of Epidermal growth factor receptor (Homo sapiens) (P00533 whole entry): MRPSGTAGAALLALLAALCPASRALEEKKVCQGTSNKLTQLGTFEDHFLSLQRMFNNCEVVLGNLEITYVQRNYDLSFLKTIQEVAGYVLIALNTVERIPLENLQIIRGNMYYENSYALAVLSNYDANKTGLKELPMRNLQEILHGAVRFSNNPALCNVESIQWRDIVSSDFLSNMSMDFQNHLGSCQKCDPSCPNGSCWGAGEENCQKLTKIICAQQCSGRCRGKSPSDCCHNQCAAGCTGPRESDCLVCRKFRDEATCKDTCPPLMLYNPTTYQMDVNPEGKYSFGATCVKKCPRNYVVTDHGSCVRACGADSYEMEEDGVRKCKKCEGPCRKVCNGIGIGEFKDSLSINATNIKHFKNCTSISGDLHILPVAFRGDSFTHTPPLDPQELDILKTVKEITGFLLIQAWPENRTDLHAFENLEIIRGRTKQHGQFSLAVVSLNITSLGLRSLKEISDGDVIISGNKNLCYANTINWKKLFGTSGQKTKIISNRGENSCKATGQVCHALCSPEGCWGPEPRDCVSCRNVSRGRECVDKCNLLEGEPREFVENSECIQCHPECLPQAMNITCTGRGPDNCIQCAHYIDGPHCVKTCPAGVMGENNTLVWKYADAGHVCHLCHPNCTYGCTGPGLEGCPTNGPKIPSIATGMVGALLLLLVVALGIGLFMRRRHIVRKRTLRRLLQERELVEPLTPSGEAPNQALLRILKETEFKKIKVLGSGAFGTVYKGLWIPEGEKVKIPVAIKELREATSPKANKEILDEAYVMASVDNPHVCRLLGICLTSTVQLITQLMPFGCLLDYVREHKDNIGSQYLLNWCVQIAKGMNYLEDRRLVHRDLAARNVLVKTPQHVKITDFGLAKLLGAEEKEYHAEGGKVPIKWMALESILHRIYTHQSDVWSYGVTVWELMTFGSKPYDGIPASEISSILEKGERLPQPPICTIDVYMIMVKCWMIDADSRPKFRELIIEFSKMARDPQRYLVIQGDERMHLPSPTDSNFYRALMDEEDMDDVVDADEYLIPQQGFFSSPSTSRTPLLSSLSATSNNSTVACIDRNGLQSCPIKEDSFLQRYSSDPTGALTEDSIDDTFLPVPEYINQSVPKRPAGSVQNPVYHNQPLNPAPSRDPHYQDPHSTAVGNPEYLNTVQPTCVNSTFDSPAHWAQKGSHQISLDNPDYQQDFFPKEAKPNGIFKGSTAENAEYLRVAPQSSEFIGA

[5] = molecular target: Platelet-derived growth factor receptor alpha (Homo sapiens) (UniProt P16234); assay: Inhibition of human PDGFRalpha assessed as remaining enzyme activity at 10 uM; values are per cent of control
Chain of Platelet-derived growth factor receptor alpha (Homo sapiens) (P16234 whole entry): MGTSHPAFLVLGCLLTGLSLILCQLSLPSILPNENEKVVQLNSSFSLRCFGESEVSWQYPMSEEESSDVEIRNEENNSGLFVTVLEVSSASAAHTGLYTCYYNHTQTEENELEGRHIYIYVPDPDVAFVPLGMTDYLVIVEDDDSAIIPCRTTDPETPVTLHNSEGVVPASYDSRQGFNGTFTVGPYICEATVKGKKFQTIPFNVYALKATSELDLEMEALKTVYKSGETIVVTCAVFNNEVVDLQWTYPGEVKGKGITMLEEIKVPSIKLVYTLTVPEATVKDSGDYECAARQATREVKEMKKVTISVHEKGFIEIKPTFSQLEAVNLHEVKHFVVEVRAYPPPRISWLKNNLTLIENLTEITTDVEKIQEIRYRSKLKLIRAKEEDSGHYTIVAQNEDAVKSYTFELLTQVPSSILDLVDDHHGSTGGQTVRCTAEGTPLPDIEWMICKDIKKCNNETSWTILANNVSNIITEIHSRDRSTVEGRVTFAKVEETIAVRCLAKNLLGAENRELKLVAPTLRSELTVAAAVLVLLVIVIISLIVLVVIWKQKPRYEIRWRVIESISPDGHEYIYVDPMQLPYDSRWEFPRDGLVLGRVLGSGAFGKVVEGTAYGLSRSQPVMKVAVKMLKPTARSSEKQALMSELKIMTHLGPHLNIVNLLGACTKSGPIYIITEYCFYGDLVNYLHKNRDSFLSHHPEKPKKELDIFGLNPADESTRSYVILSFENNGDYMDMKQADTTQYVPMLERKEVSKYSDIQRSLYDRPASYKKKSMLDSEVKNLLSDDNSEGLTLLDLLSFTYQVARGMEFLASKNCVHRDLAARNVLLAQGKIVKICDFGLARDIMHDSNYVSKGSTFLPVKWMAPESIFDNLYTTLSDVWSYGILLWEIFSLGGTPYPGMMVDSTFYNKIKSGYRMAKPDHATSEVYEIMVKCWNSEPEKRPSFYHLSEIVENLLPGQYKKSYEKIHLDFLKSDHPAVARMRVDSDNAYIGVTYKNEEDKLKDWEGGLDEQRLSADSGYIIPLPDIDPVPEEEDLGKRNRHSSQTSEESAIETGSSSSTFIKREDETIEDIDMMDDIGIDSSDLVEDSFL

HT-29 [6] = assay: Growth inhibition of human HT-29 cells after 2 days by MTT assay; format: functional; conditions: HT-29, 48 h; outline: as §1
HT-29 [7] = assay: Cytotoxicity against human HT-29 cells at 100 uM after 2 days by sulforhodamine B assay; format: functional; conditions: HT-29, 48 h
Outline: (§2)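 Five human cancer lines (HT-29, DU-145, A-549, SK-MEL-2, SK-OV-3) seeded at 3–7 × 10³ cells/well; compounds at 100 µM added in duplicate; 37 °C, 5% CO₂, two days. Fixed with formalin, SRB stained, washed with 1% acetic acid, dye solubilized in 10 mM unbuffered Tris base; OD at 520 nm. Read-out is % inhibition.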

[8] = molecular target: T1, Aurora kinase A (Homo sapiens); assay: Inhibition of human Aurora A assessed as remaining enzyme activity at 10 uM; values are per cent of control
[9] = molecular target: Glycogen synthase kinase-3 beta (Homo sapiens) (UniProt P49841); assay: Inhibition of human GSK3-beta at 10 uM
DU-145 [10] = assay: Cytotoxicity against human DU145 cells at 100 uM after 2 days by sulforhodamine B assay; format: functional; conditions: DU-145, 48 h; outline: as §2

GI50 (DU-145 [1]) | residual activity [2] | inhibition [3] | residual activity [4] | residual activity [5] | GI50 (HT-29 [6]) | residual activity [8] | inhibition [9] | SMILES | inhibition at 100 µM (HT-29 [7]) | inhibition at 100 µM (DU-145 [10])
1070 nM | 11% | 82% | 85% | 95% | 440 nM | 18% | 89% | Cc1cccc(C(=O)Nn2c(CC3CCCCC3)nc3c(-c4ccc(Cl)cc4)n[nH]c3c2=O)c1 | 88.7% | 85.9%
29100 nM | 11% | 84% | 86% | 105% | 710 nM | 16% | 89% | CCCCc1nc2c(-c3ccc(Cl)cc3)n[nH]c2c(=O)n1NC(=O)c1ccccc1 | 89.5% | 93%
22100 nM | 8% | 91% | 76% | 99% | 2260 nM | 9% | 92% | CCCCCc1nc2c(-c3ccc(Cl)cc3)n[nH]c2c(=O)n1NC(=O)c1ccccc1 | 90.1% | 88.7%
